Activity calls are given as the source filed them. No cut-off for these calls is given here.
Tests used:
Prothrombin = Prothrombin (Homo sapiens, UniProt P00734); assay: Inhibition of thrombin
[1] = Inhibition of trypsin
Rattus norvegicus = assay: Antithrombotic activity against ferric chloride induced thrombosis in rat at 10 ug/kg/min, iv; assay type: functional, organism-based
In short: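 Ferric chloride-induced thrombosis in rats, with compound given by intravenous infusion at 10 µg/kg/min. Read-out is the number of animals with vessel occlusion out of 6.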

Plasma = assay: Anticoagulant potency in human plasma assessed as concentration required to double activated partial thromboplastin time; assay type: functional, cell-free
[2] = Selectivity for thrombin over trypsin
Canis familiaris = assay: (§1) Half life in dog at 5 mg/kg, po; assay type: ADME, organism-based, Canis lupus familiaris; parameters: dose 5 mg/kg, route oral; conditions: in vivo
[3] = Half life in dog at 1 mg/kg, po; assay type: ADME, organism-based, Canis lupus familiaris; parameters: dose 1 mg/kg, route oral; conditions: in vivo
[4] = Half life in dog at 0.5 mg/kg, po; assay type: ADME, organism-based, Canis lupus familiaris; parameters: dose 0.5 mg/kg, route oral; conditions: in vivo
[5] = Cmax in dog at 0.5 mg/kg, po; assay type: ADME, organism-based, Canis lupus familiaris; parameters: dose 0.5 mg/kg, route oral; conditions: in vivo
[6] = as §1; assay type: ADME, organism-based, Canis lupus familiaris; parameters: dose 5 mg/kg, route oral; conditions: in vivo
[7] = Half life in rhesus monkey at 5 mg/kg, po; assay type: ADME, organism-based, Macaca mulatta; parameters: dose 5 mg/kg, route oral; conditions: in vivo
[8] = Cmax in rhesus monkey at 5 mg/kg, po; assay type: ADME, organism-based, Macaca mulatta; parameters: dose 5 mg/kg, route oral; conditions: in vivo
[9] = Cmax in dog at 5 mg/kg, po; assay type: ADME, organism-based, Canis lupus familiaris; parameters: dose 5 mg/kg, route oral; conditions: in vivo

Cc1ncn(CC(=O)NCCN)c1Cn1c(C)ccc(NS(=O)(=O)Cc2ccccc2)c1=O
Ki (Prothrombin): 0.9 nM
Ki [1]: 85 µM
Activity (Rattus norvegicus): inactive
Activity (Plasma): 0.39 µM
Selectivity ratio [2]: 94000

Cc1ncn(CC(=O)NCC2CC2)c1Cn1c(C)ccc(NS(=O)(=O)Cc2ccccc2)c1=O
Ki (Prothrombin): 1.1 nM
Ki [1]: 57 µM
Selectivity ratio [2]: 52000

CCC(C)(C)NC(=O)Cn1cnc(C)c1Cn1c(C)ccc(NS(=O)(=O)Cc2ccccc2)c1=O
Ki (Prothrombin): 0.19 nM
Ki [1]: 34 µM
Activity (Plasma): 0.56 µM
Selectivity ratio [2]: 180000

Cc1nc(N)ccc1CNC(=O)Cn1c(C)ccc(NS(=O)(=O)Cc2ccccc2)c1=O [L-374087]
t1/2 (Canis familiaris): 2.5 h
Ki [1]: 3.2 µM
half-life [3]: 150 min
Activity (Plasma): 0.21 µM
half-life [4]: 228 min
Cmax [5]: 2000 nM
Selectivity ratio [2]: 6400

Cc1nc[nH]c1CNC(=O)Cn1c(C)ccc(NS(=O)(=O)Cc2ccccc2)c1=O
Ki [1]: 43 µM
Activity (Plasma): 1.1 µM

Cc1ncn(CC(=O)NCC(F)(F)F)c1Cn1c(C)ccc(NS(=O)(=O)Cc2ccccc2)c1=O
Ki (Prothrombin): 0.83 nM
Ki [1]: 49 µM
Activity (Plasma): 0.53 µM
Selectivity ratio [2]: 59000

Cc1ncn(CC(=O)NC2CCCNC2)c1CNC(=O)Cn1c(C)cnc(NCCc2ccccc2)c1=O (stereo unspecified)
Ki (Prothrombin): 1.2 nM
half-life [6]: 96 min
half-life [7]: 66 min
Ki [1]: 18 µM
Cmax [8]: 360 nM
Activity (Plasma): 0.7 µM
Cmax [9]: 1460 nM

Cc1ncn(CC(=O)NCCO)c1Cn1c(C)ccc(NS(=O)(=O)Cc2ccccc2)c1=O
Ki (Prothrombin): 2.4 nM
Ki [1]: 115 µM
Activity (Plasma): 0.85 µM
Selectivity ratio [2]: 48000

Cc1ncn(CC(=O)NC(C)(C)CN)c1Cn1c(C)ccc(NS(=O)(=O)Cc2ccccc2)c1=O
Ki (Prothrombin): 0.3 nM
Ki [1]: 70 µM
Activity (Plasma): 0.32 µM
Selectivity ratio [2]: 233000

Cc1ncn(CC(=O)NC2CC2)c1Cn1c(C)ccc(NS(=O)(=O)Cc2ccccc2)c1=O
Ki (Prothrombin): 1.8 nM
Ki [1]: 185 µM
Activity (Plasma): 0.68 µM
Selectivity ratio [2]: 103000

Cc1ncn(CC(=O)NC(C)(C)C)c1Cn1c(C)ccc(NS(=O)(=O)Cc2ccccc2)c1=O
Ki (Prothrombin): 0.36 nM
Ki [1]: 68 µM
Activity (Plasma): 0.52 µM
Selectivity ratio [2]: 190000

Cc1ncn(CC(=O)NN2CC(O)C2)c1Cn1c(C)ccc(NS(=O)(=O)Cc2ccccc2)c1=O
Ki (Prothrombin): 2.8 nM
Ki [1]: 167 µM
Activity (Plasma): 0.66 µM
Selectivity ratio [2]: 48000

Cc1ncn(CC(=O)OC(C)(C)C)c1Cn1c(C)ccc(NS(=O)(=O)Cc2ccccc2)c1=O
Ki (Prothrombin): 0.48 nM
Ki [1]: 50 µM
Selectivity ratio [2]: 104000

Cc1ncn(CC(=O)NN2CCCCC2)c1Cn1c(C)ccc(NS(=O)(=O)Cc2ccccc2)c1=O
Ki (Prothrombin): 0.65 nM
Ki [1]: 56 µM
Activity (Rattus norvegicus): inactive
Activity (Plasma): 0.37 µM
Selectivity ratio [2]: 86000

Cc1ncn(CC(=O)NC2CC(N)C2)c1Cn1c(C)ccc(NS(=O)(=O)Cc2ccccc2)c1=O (stereo unspecified)
Ki (Prothrombin): 3 nM
Ki [1]: 122 µM
Activity (Plasma): 0.65 µM
Selectivity ratio [2]: 41000

Cc1ncn(CC(=O)NCC(C)(C)N)c1Cn1c(C)ccc(NS(=O)(=O)Cc2ccccc2)c1=O
Ki (Prothrombin): 0.68 nM
Ki [1]: 80 µM
Activity (Plasma): 0.26 µM
Selectivity ratio [2]: 118000

Cc1ncn(CC(=O)NN2CCOCC2)c1Cn1c(C)ccc(NS(=O)(=O)Cc2ccccc2)c1=O
Ki (Prothrombin): 1.9 nM
Ki [1]: 101 µM
Activity (Plasma): 0.51 µM
Selectivity ratio [2]: 53000

CCNC(=O)Cn1cnc(C)c1Cn1c(C)ccc(NS(=O)(=O)Cc2ccccc2)c1=O
Ki (Prothrombin): 2 nM
Ki [1]: 137 µM
Activity (Plasma): 0.7 µM
Selectivity ratio [2]: 70000

Cc1ncn(CC(=O)NC2CCCNC2)c1Cn1c(C)ccc(NS(=O)(=O)Cc2ccccc2)c1=O (stereo unspecified)
Ki (Prothrombin): 0.31 nM
Ki [1]: 110 µM
Activity (Rattus norvegicus): inactive
Activity (Plasma): 0.35 µM
Selectivity ratio [2]: 355000

From ChEMBL document CHEMBL1142247, “Structure-based design of novel groups for use in the P1 position of thrombin inhibitor scaffolds. Part 2: N-acetamidoimidazoles” (Bioorg Med Chem Lett, 2008)
